Experimental findings from ChEMBL document CHEMBL3751754, “In vitro efficacy of 2,N-bisarylated 2-ethoxyacetamides against Plasmodium falciparum” (Bioorg Med Chem Lett, 2016) are described below.

Some results are limits rather than exact numbers.

The test system of data set [1] is Plasmodium falciparum. Nature of the data set: Antiplasmodial activity against mefloquine-resistant Plasmodium falciparum D6 assessed as inhibition of [3H]-hypoxanthine uptake after 48 hrs by liquid scintillation counting analysis. The format is functional, organism-based. The procedure, abridged:
(§1)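 IC50 from inhibition of [3H]hypoxanthine uptake by P. falciparum W2 or D6 parasites. Values come from a single experiment.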

The subject of data set [2] is Plasmodium falciparum. The experiment in a line: Antiplasmodial activity against chloroquine, quinine and pyrimethamine-resistant Plasmodium falciparum W2 assessed as inhibition of [3H]-hypoxanthine uptake after 48 hrs by liquid scintillation counting analysis. In kind it is functional, organism-based. The procedure, abridged:
as §1

Data set [3] relates to Plasmodium falciparum. The experiment in a line: Resistant index, ratio of IC50 for chloroquine, quinine and pyrimethamine-resistant Plasmodium falciparum W2 to IC50 for mefloquine-resistant Plasmodium falciparum D6. In kind it is functional. The procedure, abridged:
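Index is W2 IC50 divided by D6 IC50. Each IC50 is from inhibition of [3H]hypoxanthine uptake in a single experiment.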

The nature of data set [4]: Half life in human liver microsomes at 25 uM by LC-MS analysis. The format is ADME. In a few lines:
(§2)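 Test compound at 25 µM with pooled human liver microsomes (0.5 mg/mL total protein) in 0.1 M sodium phosphate, pH 7.4. An NADPH-regenerating system was included (1.25 mM NADP+, 3.3 mM glucose-6-phosphate, 3.3 mM MgCl2). Reaction was started with glucose-6-phosphate dehydrogenase (1 unit/mL final). Parent remaining at various time points was measured by LC-MS. Half-life assumed first-order decay; values from one experiment.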

Data set [5] in a line: Half life in mouse liver microsomes at 25 uM by LC-MS analysis. In kind it is ADME.
A short description of data set [6]: Bio-transformation in human liver microsomes at 25 uM after 30 mins by LC-MS analysis. The format is ADME. The conditions noted are these: read-out: Drug metabolism. In a few lines:
as §2

In general, IC50 refers to the concentration at which inhibition is half-maximal. For orientation: half-life means how long it takes for the measured level to halve.

With `CCOC(C(=O)Nc1ccnc2ccccc12)c1ccc(Cl)c(Cl)c1` (stereo not drawn), the IC50 was 3.2 µM in the data set on Plasmodium falciparum [1] and 1.7 µM in the data set with Plasmodium falciparum [2]. Besides, the “Ratio IC50” value in the data set on Plasmodium falciparum [3] is on record as 0.53. The half-life at 25 µM is 27 min in data set [4] and 30 min in data set [5].
With `CCOC(C(=O)Nc1cccc2ncccc12)c1ccc(Cl)c(Cl)c1` (stereo not drawn), the IC50 in the data set on Plasmodium falciparum [1] and in the data set on Plasmodium falciparum [2] was > 27 µM in each case.
Turning to `CCOC(C(=O)Nc1ccc(Cl)c(Cl)c1)c1cnc2ccccc2c1` (stereo not drawn), the IC50 turned out to be 18 µM with Plasmodium falciparum [1] and 13 µM in the data set on Plasmodium falciparum [2]. The “Ratio IC50” value in the data set with Plasmodium falciparum [3] stood at 0.71.
Consider `CCOC(C(=O)Nc1cccc2ncccc12)c1cc(Cl)ccc1Cl` (stereo not drawn), for which the IC50 was 11 µM in the data set with Plasmodium falciparum [1] and 15 µM in the data set with Plasmodium falciparum [2]. In the data set on Plasmodium falciparum [3], the “Ratio IC50” value is reported as 1.4.
Turning to `CCOC(C(=O)Nc1ccc(Cl)c(Cl)c1)c1ccnc2ccccc12` (stereo not drawn), the values for the IC50 in the data set on Plasmodium falciparum [1] and in the data set with Plasmodium falciparum [2] were 15 µM and 12 µM, respectively. For the same molecule, the “Ratio IC50” value in the data set with Plasmodium falciparum [3] was 0.8.
As for `O=C(/C=C/c1ccnc2ccccc12)c1cc(Cl)ccc1Cl`, the metabolised at 0.5 h, 25 µM in data set [6] came to 100%.
Take `CCOC(C(=O)Nc1cccc2cccnc12)c1ccc(Cl)cc1Cl` (stereo not drawn): the IC50 with Plasmodium falciparum [1] and with Plasmodium falciparum [2] was > 27 µM each time.
As to `CCOC(C(=O)Nc1cccc2cccnc12)c1ccc(Cl)c(Cl)c1` (stereo not drawn), the values for the 50% inhibitory concentration (IC50) in the data set with Plasmodium falciparum [1] and with Plasmodium falciparum [2] were 20 µM and 16 µM, respectively. The “Ratio IC50” value in the data set with Plasmodium falciparum [3] was 0.84.
The matching figures for `CCOC(C(=O)Nc1ccc2ncccc2c1)c1ccc(Cl)cc1Cl` (stereo not drawn): 15 µM, 14 µM and 0.92.
With `CCOC(C(=O)Nc1ccc2ncccc2c1)c1cc(Cl)ccc1Cl` (stereo not drawn), the IC50 with Plasmodium falciparum [1] and with Plasmodium falciparum [2] was > 17 µM in each case.
Take `CCOC(C(=O)Nc1ccc2ccccc2n1)c1cc(Cl)ccc1Cl` (stereo not drawn): the IC50 in the data set with Plasmodium falciparum [1] was 19 µM; in the data set with Plasmodium falciparum [2] it was > 27 µM.
For the molecule `CCOC(C(=O)Nc1ccnc2ccccc12)c1cc(Cl)ccc1Cl` (stereo not drawn), the concentration for half-maximal inhibition (IC50) with Plasmodium falciparum [1] was found to be 12 µM; with Plasmodium falciparum [2] it was 14 µM. Further, the “Ratio IC50” value in the data set on Plasmodium falciparum [3] is 1.2.
Take `CCOC(C(=O)Nc1ccc2ccccc2n1)c1ccc(Cl)c(Cl)c1` (stereo not drawn): the IC50 in the data set with Plasmodium falciparum [1] amounted to 19 µM; in the data set on Plasmodium falciparum [2], 15 µM. Further, the “Ratio IC50” value in the data set on Plasmodium falciparum [3] was found to be 0.76.
For the molecule `CCOC(C(=O)Nc1ccc2ncccc2c1)c1ccc(Cl)c(Cl)c1` (stereo not drawn), the IC50 in the data set on Plasmodium falciparum [1] was 7.7 µM; in the data set with Plasmodium falciparum [2] it was 9.1 µM.
For `CCOC(C(=O)Nc1ccc(Cl)cc1Cl)c1cnc2ccccc2c1` (stereo not drawn), the IC50 in the data set on Plasmodium falciparum [1] was 4.5 µM; with Plasmodium falciparum [2], 2 µM. Besides, the “Ratio IC50” value in the data set on Plasmodium falciparum [3] was determined as 0.43. Further, the half-life at 25 µM in data set [4] and in data set [5] was > 60 min each time.
With `CCOC(C(=O)Nc1ccc(Cl)cc1)c1ccc(Cl)cc1` (stereo not drawn), the IC50 with Plasmodium falciparum [1] came to 7.3 µM; in the data set with Plasmodium falciparum [2], 11 µM. In addition, the “Ratio IC50” value in the data set with Plasmodium falciparum [3] was 1.5. In addition, in data set [6], the metabolised at 0.5 h, 25 µM turned out to be 0%.
For `CCOC(C(=O)Nc1cc(Cl)ccc1Cl)c1cnc2ccccc2c1` (stereo not drawn), the concentration for half-maximal inhibition (IC50) in the data set with Plasmodium falciparum [1] and in the data set with Plasmodium falciparum [2] was 14 µM each time. In addition, the “Ratio IC50” value in the data set with Plasmodium falciparum [3] was found to be 1.1.
For the molecule `CCOC(C(=O)Nc1cccc2ncccc12)c1ccc(Cl)cc1Cl` (stereo not drawn), the IC50 in the data set with Plasmodium falciparum [1] and with Plasmodium falciparum [2] was > 27 µM each time.
As for `O=C(/C=C/c1ccnc2ccccc12)c1ccc(Cl)c(Cl)c1`, the metabolised at 0.5 h, 25 µM in data set [6] turned out to be 100%.
Take `CCOC(C(=O)Nc1ccc2ccccc2n1)c1ccc(Cl)cc1Cl` (stereo not drawn): the IC50 is 15 µM in the data set with Plasmodium falciparum [1] and 14 µM with Plasmodium falciparum [2]. Further, in the data set with Plasmodium falciparum [3], the “Ratio IC50” value came to 0.88.
Turning to `O=C(/C=C/c1cnc2ccccc2c1)c1cc(Cl)ccc1Cl`, the metabolised at 0.5 h, 25 µM in data set [6] was found to be 100%.
Turning to `CCOC(C(=O)Nc1ccc(Cl)cc1Cl)c1ccnc2ccccc12` (stereo not drawn), the half-maximal inhibitory concentration (IC50) is 6.9 µM with Plasmodium falciparum [1] and 1.8 µM in the data set with Plasmodium falciparum [2]. For the same molecule, the “Ratio IC50” value with Plasmodium falciparum [3] was found to be 0.26. The half-life at 25 µM in data set [4] and in data set [5] was > 60 min throughout.
`CCOC(C(=O)Nc1cc(Cl)ccc1Cl)c1ccnc2ccccc12` (stereo not drawn): the concentration for half-maximal inhibition (IC50) worked out at 14 µM in the data set on Plasmodium falciparum [1] and 15 µM in the data set on Plasmodium falciparum [2]. The “Ratio IC50” value in the data set on Plasmodium falciparum [3] is listed as 1.
In the case of `CCOC(C(=O)Nc1cccc2cccnc12)c1cc(Cl)ccc1Cl` (stereo not drawn), the IC50 in the data set with Plasmodium falciparum [1] was 14 µM; with Plasmodium falciparum [2], > 27 µM.
`O=C(/C=C/c1ccc(Cl)cc1)c1ccc(Cl)cc1` [4',4-DICHLOROCHALCONE]: the concentration for half-maximal inhibition (IC50) with Plasmodium falciparum [1] worked out at 2.6 µM; in the data set with Plasmodium falciparum [2], 5.3 µM. Moreover, the “Ratio IC50” value in the data set on Plasmodium falciparum [3] was 2. In data set [6], the metabolised at 0.5 h, 25 µM was 85%.
As to `CCOC(C(=O)Nc1cnc2ccccc2c1)c1ccc(Cl)c(Cl)c1` (stereo not drawn), the IC50 in the data set with Plasmodium falciparum [1] was found to be 13 µM; in the data set with Plasmodium falciparum [2], 5.9 µM.
Regarding `CCOC(C(=O)Nc1ccnc2ccccc12)c1ccc(Cl)cc1Cl` (stereo not drawn), the values for the half-maximal inhibitory concentration (IC50) with Plasmodium falciparum [1] and in the data set on Plasmodium falciparum [2] were 14 µM and 15 µM, respectively. Further, the “Ratio IC50” value in the data set on Plasmodium falciparum [3] was determined as 1.
On to `CCOC(C(=O)Nc1cnc2ccccc2c1)c1cc(Cl)ccc1Cl` (stereo not drawn), for which the IC50 worked out at 6.7 µM with Plasmodium falciparum [1] and 9.6 µM in the data set with Plasmodium falciparum [2]. Further, the “Ratio IC50” value in the data set with Plasmodium falciparum [3] is given as 1.4. Besides, the half-life at 25 µM stood at 27 min in data set [4] and 9 min in data set [5].
Consider `CCOC(C(=O)Nc1cnc2ccccc2c1)c1ccc(Cl)cc1Cl` (stereo not drawn), for which the IC50 in the data set with Plasmodium falciparum [1] turned out to be 9.8 µM; in the data set with Plasmodium falciparum [2] it was 27 µM. Also, in the data set on Plasmodium falciparum [3], the “Ratio IC50” value was determined as 2.7.
